Measured values: ChEMBL document CHEMBL1817556, “Substituted lactam and cyclic azahemiacetals modulate Pseudomonas aeruginosa quorum sensing” (Bioorg Med Chem, 2011)
Active and inactive are the calls of the source. No cut-off for these calls is given here.

Columns and labels:
[1] = biological target: T1, Acyl-homoserine-lactone synthase (Pseudomonas aeruginosa (strain ATCC 15692 / PAO1 / 1C / PRS 101 / LMG12228)) (UniProt P33883); experiment: Modulation of Pseudomonas aeruginosa lacZ-fused lasI expressed in Escherichia coli DH5alpha co-expressing pBAD-lasR assessed as 3-oxo-C12-AHL-induced effect at 1.14 mM after 3 hrs by beta-galactosidase assay relative to control
T1 sequence (whole entry): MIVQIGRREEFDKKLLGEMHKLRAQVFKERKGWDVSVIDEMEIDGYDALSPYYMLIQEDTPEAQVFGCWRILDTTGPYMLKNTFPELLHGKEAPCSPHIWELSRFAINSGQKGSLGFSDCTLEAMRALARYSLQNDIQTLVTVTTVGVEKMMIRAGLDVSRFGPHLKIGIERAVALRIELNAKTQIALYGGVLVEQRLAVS
Outline: (§1)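 E. coli DH5α carrying pSC11 (PlasI-lacZ translational fusion) and pJN105L (PBAD-lasR) was grown overnight in LB with ampicillin (100 μg/ml) and gentamicin (15 μg/ml), then diluted to OD600 0.150. Arabinose (0.2% w/v), 3-oxo-C12-AHL (2 μM) and test compound or DMSO were added. Cultures were shaken 3 h at 37 °C. β-Galactosidase activity was read in Miller units and expressed as % of the solvent sample. Triplicates per biological replicate, repeated at least twice; paired two-tailed t-test.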

[2] = biological target: 3-(3-hydroxydecanoyloxy)decanoate synthase (Pseudomonas aeruginosa (strain ATCC 15692 / PAO1 / 1C / PRS 101 / LMG12228)) (UniProt Q51559); experiment: Modulation of Pseudomonas aeruginosa lacZ-fused rhlA expressed in Escherichia coli DH5alpha co-expressing Ptac-rhlR assessed as C4-AHL-induced effect at 1.14 mM after 4 hrs by beta-galactosidase assay relative to control
Outline: (§2)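 E. coli DH5α carrying pECP61.5 (Ptac-rhlR, PrhlA-lacZ), grown overnight in LB with ampicillin 100 μg/ml and diluted to OD600 0.150. At OD600 1.0, 1 mM IPTG, 2 μM C4-HSL and compound or DMSO were added. Cultures were shaken 4 h at 37 °C, then β-galactosidase was read in Miller units. Activity is % of solvent sample, from triplicates per biological replicate, with at least two repeats.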

[3] = biological target: 3-(3-hydroxydecanoyloxy)decanoate synthase (Pseudomonas aeruginosa (strain ATCC 15692 / PAO1 / 1C / PRS 101 / LMG12228)) (UniProt Q51559); experiment: Modulation of Pseudomonas aeruginosa lacZ-fused rhlA expressed in Escherichia coli DH5alpha co-expressing Ptac-rhlR assessed as C4-AHL-induced effect at 0.29 mM after 4 hrs by beta-galactosidase assay relative to control
Outline: (§3)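 rhl reporter: E. coli DH5α carrying pECP61.5 (Ptac-rhlR, PrhlA-lacZ) was grown overnight in LB with ampicillin (100 μg/ml) only, then diluted to OD600 0.150. It was induced with 1 mM IPTG, and 2 μM C4-HSL plus compound or DMSO were added at OD600 1.0. Cultures were shaken 4 h at 37 °C. β-Galactosidase activity was read in Miller units as % of the solvent sample. Triplicates per biological replicate, at least two repeats; paired two-tailed t-test.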

[4] = biological target: T1, Acyl-homoserine-lactone synthase (Pseudomonas aeruginosa (strain ATCC 15692 / PAO1 / 1C / PRS 101 / LMG12228)); experiment: Modulation of Pseudomonas aeruginosa lacZ-fused lasI expressed in Escherichia coli DH5alpha co-expressing pBAD-lasR assessed as 3-oxo-C12-AHL-induced effect at 0.29 mM after 3 hrs by beta-galactosidase assay relative to control; outline: as §1
[5] = biological target: T1, Acyl-homoserine-lactone synthase (Pseudomonas aeruginosa (strain ATCC 15692 / PAO1 / 1C / PRS 101 / LMG12228)); experiment: Modulation of Pseudomonas aeruginosa lacZ-fused lasI expressed in Escherichia coli DH5alpha co-expressing pBAD-lasR assessed as 3-oxo-C12-AHL-induced effect at 0.86 mM after 3 hrs by beta-galactosidase assay relative to control; outline: as §1
[6] = biological target: T1, Acyl-homoserine-lactone synthase (Pseudomonas aeruginosa (strain ATCC 15692 / PAO1 / 1C / PRS 101 / LMG12228)); experiment: Modulation of Pseudomonas aeruginosa lacZ-fused lasI expressed in Escherichia coli DH5alpha co-expressing pBAD-lasR at 0.29 to 0.86 mM after 3 hrs by beta-galactosidase assay relative to control; outline: as §1
[7] = biological target: 3-(3-hydroxydecanoyloxy)decanoate synthase (Pseudomonas aeruginosa (strain ATCC 15692 / PAO1 / 1C / PRS 101 / LMG12228)) (UniProt Q51559); experiment: Modulation of Pseudomonas aeruginosa lacZ-fused rhlA expressed in Escherichia coli DH5alpha co-expressing Ptac-rhlR assessed as C4-AHL-induced effect at 0.57 mM after 4 hrs by beta-galactosidase assay relative to control; outline: as §3
[8] = biological target: 3-(3-hydroxydecanoyloxy)decanoate synthase (Pseudomonas aeruginosa (strain ATCC 15692 / PAO1 / 1C / PRS 101 / LMG12228)) (UniProt Q51559); experiment: Modulation of Pseudomonas aeruginosa lacZ-fused rhlA expressed in Escherichia coli DH5alpha co-expressing Ptac-rhlR assessed as C4-AHL-induced effect at 0.86 mM after 4 hrs by beta-galactosidase assay relative to control; outline: as §2
[9] = biological target: T1, Acyl-homoserine-lactone synthase (Pseudomonas aeruginosa (strain ATCC 15692 / PAO1 / 1C / PRS 101 / LMG12228)); experiment: Modulation of Pseudomonas aeruginosa lacZ-fused lasI expressed in Escherichia coli DH5alpha co-expressing pBAD-lasR assessed as 3-oxo-C12-AHL-induced effect at 0.57 mM after 3 hrs by beta-galactosidase assay relative to control; outline: as §1
[10] = biological target: 3-(3-hydroxydecanoyloxy)decanoate synthase (Pseudomonas aeruginosa (strain ATCC 15692 / PAO1 / 1C / PRS 101 / LMG12228)) (UniProt Q51559); experiment: Modulation of Pseudomonas aeruginosa lacZ-fused rhlA expressed in Escherichia coli DH5alpha co-expressing Ptac-rhlR assessed as C4-AHL-induced effect at 0.52 mM after 4 hrs by beta-galactosidase assay relative to control; outline: as §3
[11] = biological target: 3-(3-hydroxydecanoyloxy)decanoate synthase (Pseudomonas aeruginosa (strain ATCC 15692 / PAO1 / 1C / PRS 101 / LMG12228)) (UniProt Q51559); experiment: Modulation of Pseudomonas aeruginosa lacZ-fused rhlA expressed in Escherichia coli DH5alpha co-expressing Ptac-rhlR assessed as C4-AHL-induced effect at 0.69 mM after 4 hrs by beta-galactosidase assay relative to control; outline: as §2
[12] = biological target: T1, Acyl-homoserine-lactone synthase (Pseudomonas aeruginosa (strain ATCC 15692 / PAO1 / 1C / PRS 101 / LMG12228)); experiment: Modulation of Pseudomonas aeruginosa lacZ-fused lasI expressed in Escherichia coli DH5alpha co-expressing pBAD-lasR assessed as 3-oxo-C12-AHL-induced effect at 0.17 mM after 3 hrs by beta-galactosidase assay relative to control; outline: as §1
[13] = biological target: T1, Acyl-homoserine-lactone synthase (Pseudomonas aeruginosa (strain ATCC 15692 / PAO1 / 1C / PRS 101 / LMG12228)); experiment: Modulation of Pseudomonas aeruginosa lacZ-fused lasI expressed in Escherichia coli DH5alpha co-expressing pBAD-lasR assessed as 3-oxo-C12-AHL-induced effect at 0.35 mM after 3 hrs by beta-galactosidase assay relative to control; outline: as §1
[14] = biological target: 3-(3-hydroxydecanoyloxy)decanoate synthase (Pseudomonas aeruginosa (strain ATCC 15692 / PAO1 / 1C / PRS 101 / LMG12228)) (UniProt Q51559); experiment: Modulation of Pseudomonas aeruginosa lacZ-fused rhlA expressed in Escherichia coli DH5alpha co-expressing Ptac-rhlR assessed as C4-AHL-induced effect at 0.17 mM after 4 hrs by beta-galactosidase assay relative to control; outline: as §3
[15] = biological target: T1, Acyl-homoserine-lactone synthase (Pseudomonas aeruginosa (strain ATCC 15692 / PAO1 / 1C / PRS 101 / LMG12228)); experiment: Modulation of Pseudomonas aeruginosa lacZ-fused lasI expressed in Escherichia coli DH5alpha co-expressing pBAD-lasR assessed as 3-oxo-C12-AHL-induced effect at 0.52 mM after 3 hrs by beta-galactosidase assay relative to control; outline: as §1
[16] = biological target: 3-(3-hydroxydecanoyloxy)decanoate synthase (Pseudomonas aeruginosa (strain ATCC 15692 / PAO1 / 1C / PRS 101 / LMG12228)) (UniProt Q51559); experiment: Modulation of Pseudomonas aeruginosa lacZ-fused rhlA expressed in Escherichia coli DH5alpha co-expressing Ptac-rhlR assessed as C4-AHL-induced effect at 0.35 mM after 4 hrs by beta-galactosidase assay relative to control; outline: as §3
[17] = biological target: T1, Acyl-homoserine-lactone synthase (Pseudomonas aeruginosa (strain ATCC 15692 / PAO1 / 1C / PRS 101 / LMG12228)); experiment: Modulation of Pseudomonas aeruginosa lacZ-fused lasI expressed in Escherichia coli DH5alpha co-expressing pBAD-lasR assessed as 3-oxo-C12-AHL-induced effect at 0.69 mM after 3 hrs by beta-galactosidase assay relative to control; outline: as §1
[18] = biological target: 3-(3-hydroxydecanoyloxy)decanoate synthase (Pseudomonas aeruginosa (strain ATCC 15692 / PAO1 / 1C / PRS 101 / LMG12228)) (UniProt Q51559); experiment: Modulation of Pseudomonas aeruginosa lacZ-fused rhlA expressed in Escherichia coli DH5alpha co-expressing Ptac-rhlR assessed as C4-AHL-induced effect at 0.23 mM after 4 hrs by beta-galactosidase assay relative to control; outline: as §3
[19] = biological target: 3-(3-hydroxydecanoyloxy)decanoate synthase (Pseudomonas aeruginosa (strain ATCC 15692 / PAO1 / 1C / PRS 101 / LMG12228)) (UniProt Q51559); experiment: Modulation of Pseudomonas aeruginosa lacZ-fused rhlA expressed in Escherichia coli DH5alpha co-expressing Ptac-rhlR assessed as C4-AHL-induced effect at 0.92 mM after 4 hrs by beta-galactosidase assay relative to control; outline: as §2
[20] = biological target: T1, Acyl-homoserine-lactone synthase (Pseudomonas aeruginosa (strain ATCC 15692 / PAO1 / 1C / PRS 101 / LMG12228)); experiment: Modulation of Pseudomonas aeruginosa lacZ-fused lasI expressed in Escherichia coli DH5alpha co-expressing pBAD-lasR assessed as 3-oxo-C12-AHL-induced effect at 0.92 mM after 3 hrs by beta-galactosidase assay relative to control; outline: as §1
[21] = biological target: T1, Acyl-homoserine-lactone synthase (Pseudomonas aeruginosa (strain ATCC 15692 / PAO1 / 1C / PRS 101 / LMG12228)); experiment: Modulation of Pseudomonas aeruginosa lacZ-fused lasI expressed in Escherichia coli DH5alpha co-expressing pBAD-lasR assessed as 3-oxo-C12-AHL-induced effect at 0.46 mM after 3 hrs by beta-galactosidase assay relative to control; outline: as §1
[22] = biological target: 3-(3-hydroxydecanoyloxy)decanoate synthase (Pseudomonas aeruginosa (strain ATCC 15692 / PAO1 / 1C / PRS 101 / LMG12228)) (UniProt Q51559); experiment: Modulation of Pseudomonas aeruginosa lacZ-fused rhlA expressed in Escherichia coli DH5alpha co-expressing Ptac-rhlR assessed as C4-AHL-induced effect at 0.46 mM after 4 hrs by beta-galactosidase assay relative to control; outline: as §3
[23] = biological target: T1, Acyl-homoserine-lactone synthase (Pseudomonas aeruginosa (strain ATCC 15692 / PAO1 / 1C / PRS 101 / LMG12228)); experiment: Modulation of Pseudomonas aeruginosa lacZ-fused lasI expressed in Escherichia coli DH5alpha co-expressing pBAD-lasR assessed as 3-oxo-C12-AHL-induced effect at 0.23 mM after 3 hrs by beta-galactosidase assay relative to control; outline: as §1

`CCCSC[C@@H]1CCC(O)N1` (mixture of isomers) showed an Activity [1] of 11%, an Activity [2] of 9% and an Activity [3] of 121%. For the same molecule, the Activity [4] was 228%, the Activity [5] was 31% and the Activity [6] was “inactive”. It also gave an Activity [7] of 138%, an Activity [8] of 41% and an Activity [9] of 115%.

For `CCCCCCCCCSC[C@H]1NC(=O)[C@H](O)[C@@H]1O`, the Activity [10] was 115%, the Activity [11] was 135% and the Activity [12] was 93%. The Activity [13] was 87%, the Activity [14] was 106% and the Activity [15] was 80%. It also gave an Activity [16] of 117% and an Activity [17] of 63%.

`CCCCCCSC[C@@H]1CCC(O)N1` (mixture of isomers) showed an Activity [11] of 0%, an Activity [18] of 26% and an Activity [19] of 0%. The Activity [20] was 0%, the Activity [21] was 0% and the Activity [22] was 0.2%. The Activity [23] was 109% and the Activity [17] was 0%.
